“And” between values parts separate entries of the source, which are not always exact repeats. Equal values may be shown once.
Experiments:
[1] = system: Cerebellar granule neurone; test: Stimulation caused by aspartate in Cerebellar Granule Cells over basal stimulation; assay type: functional, Rattus norvegicus
Summary of the method: (§1)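 Cerebellar granule cells preincubated 15 min with 50 μM azetidine, then 10 min without (basal) or with 10 μM glutamate or 10 μM aspartate; 45Ca2+ influx measured. Percent stimulation relative to agonist alone (100%) after subtracting respective basal values; means ± SEM of four experiments.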

[2] = system: Cerebellar granule neurone; test: Influx of calcium in Cerebellar Granule Cells of rat after 10 min of incubation with compound; assay type: functional; summary of the method: as §1
[3] = system: Cerebellar granule neurone; test: Influx of calcium in Cerebellar Granule Cells of rat after 10 min of incubation with compound and 10 uM aspartate; assay type: functional; summary of the method: as §1
[4] = system: Cerebellar granule neurone; test: Stimulation caused by Glutamate in Cerebellar Granule Cells over basal stimulation; assay type: functional, Rattus norvegicus; summary of the method: as §1
[5] = system: Cerebellar granule neurone; test: Influx of calcium in Cerebellar Granule Cells of rat after 10 min of incubation with compound and 10 uM glutamate; assay type: functional; summary of the method: as §1
Rattus norvegicus [6] = organism: Rattus norvegicus; test: Effect on fractional [3H]GABA release from rat forebrain neurons in culture; assay type: functional
Summary of the method: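 Embryonic rat forebrain neurons cultured 8–9 days, loaded with 1 μCi/mL [3H]GABA 60–90 min at 37 °C, washed eight times at 5 min intervals in Mg2+-free HEPES saline, then agonist added; CGS 19755 (100 μM) where used added 5 min before. Evoked efflux minus basal, as fraction of remaining cell tritium (SDS-solubilized); 4–6 wells.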

[7] = system: Cerebellar granule neurone; test: Ability to induce calcium uptake in cerebellar granule cells was determined at 50 uM concentration in presence of 100 uM kainate (control = 56+/-3.7); assay type: functional, Rattus norvegicus
Summary of the method: (§2)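 Rat cerebellar granule cells (8-day-old rats), cultured 8–9 days; HEPES saline pH 7.35 with 1.3 mM CaCl2, 45CaCl2 tracer 10 min, then azetidine 50 μM 15 min at 37 °C, then agonist 10 min. Kainate/quisqualate media held 1 mM MgCl2 and 10 μM CPP. Choline/EGTA wash stop; 45Ca uptake per mg protein.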

[8] = system: Cerebellar granule neurone; test: Stimulation caused by Aspartate in Cerebellar Granule Cells at 50 uM concentration in presence of 50 uM NMDA; assay type: functional, Rattus norvegicus; summary of the method: as §2
[9] = system: Cerebellar granule neurone; test: Stimulation caused by Aspartate in Cerebellar Granule Cells at 50 uM concentration in presence of 10 uM CPP; assay type: functional, Rattus norvegicus; summary of the method: as §2
[10] = system: Cerebellar granule neurone; test: Stimulation caused by Aspartate in Cerebellar Granule Cells at 50 uM concentration in presence of 100 uM kainate; assay type: functional, Rattus norvegicus; summary of the method: as §2
[11] = system: Cerebellar granule neurone; test: Stimulation caused by Aspartate in Cerebellar Granule Cells at 50 uM concentration; assay type: functional, Rattus norvegicus; summary of the method: as §2
[12] = system: Cerebellar granule neurone; test: Ability to induce calcium uptake in cerebellar granule cells was determined at 50 uM concentration in presence of 1 uM glutamate (control= 39+/-3.8); assay type: functional, Rattus norvegicus; summary of the method: as §2
[13] = system: Cerebellar granule neurone; test: Ability to induce calcium uptake in cerebellar granule cells was determined at 50 uM concentration in presence of 10 uM aspartate (control = 43+/-2.9)
[14] = system: Cerebellar granule neurone; test: Stimulation caused by Aspartate in Cerebellar Granule Cells at 50 uM concentration in presence of 1 uM glutamate; assay type: functional, Rattus norvegicus; summary of the method: as §2
[15] = system: Cerebellar granule neurone; test: Stimulation caused by Aspartate in Cerebellar Granule Cells at 50 uM concentration in presence of 10 uM aspartate
[16] = system: Cerebellar granule neurone; test: Ability to induce calcium uptake in cerebellar granule cells was determined at 50 uM concentration in presence of 10 uM CPP (control= 5.4+/-0.3); assay type: functional, Rattus norvegicus; summary of the method: as §2
[17] = system: Cerebellar granule neurone; test: Ability to induce calcium uptake in cerebellar granule cells was determined at 50 uM concentration in presence of 100 uM quisqualate (control=15+/-1.2); assay type: functional, Rattus norvegicus; summary of the method: as §2
[18] = system: Cerebellar granule neurone; test: Ability to induce calcium uptake in cerebellar granule cells was determined at 50 uM concentration in presence of 50 uM NMDA (control = 91+/-6.5); assay type: functional, Rattus norvegicus; summary of the method: as §2
[19] = system: Cerebellar granule neurone; test: Stimulation caused by Aspartate in Cerebellar Granule Cells at 50 uM concentration in presence of 100 uM quisqualate; assay type: functional, Rattus norvegicus; summary of the method: as §2
Rattus norvegicus [20] = organism: Rattus norvegicus; test: Effect on fractional [3H]GABA release from rat forebrain neurons in culture in the presence of 100 uM CGS 19755
[21] = system: Cerebellar granule neurone; test: Ability to induce calcium uptake in cerebellar granule cells was determined at 50 uM concentration (control= 16+/-1.5); assay type: functional, Rattus norvegicus; summary of the method: as §2

With O=C(O)[C@@H]1CCN1 the Stimulation [1] was 105%, the Influx [2] was 16 nM/mg and the Influx [3] was 44.5 nM/mg.

With O=C(O)[C@H]1C[C@@H](C(=O)O)N1Cc1ccccc1 the Influx [2] was 15 nM/mg.

For COC(=O)[C@@H]1C[C@H](C(=O)OC)N1, the Influx [2] was 19 nM/mg.

NC(=O)[C@@H]1C[C@H](C(=O)O)N1 was tested, and the Influx [2] was 20 nM/mg.

With CC(C)(C)OC(=O)[C@H]1C[C@@H](C(=O)O)N1 the Stimulation [4] was 144%, the Stimulation [1] was 136% and the Influx [2] was 15 nM/mg. The Influx [3] was 52 nM/mg and the Influx [5] was 67 nM/mg.

With NC(=O)[C@@H]1C[C@H](C(N)=O)N1 the Influx [2] was 15 nM/mg.

For COC(=O)[C@@H]1C[C@@H](C(=O)OC(C)(C)C)N1, the Stimulation [4] was 105%, the Influx [2] was 15 nM/mg and the Influx [5] was 52 nM/mg.

For CC(=O)N1[C@@H](C(=O)O)C[C@H]1C(=O)O, the Influx [2] was 16 nM/mg.

CCCCCCN1[C@@H](C(=O)O)C[C@H]1C(=O)O showed an Influx [2] of 16 nM/mg.

O=C(O)[C@H]1C[C@@H](CO)N1 gave an Influx [2] of 19 nM/mg and an Influx [3] of 58 nM/mg.

COC(=O)[C@H]1C[C@@H](C(=O)O)N1 gave an Influx [2] of 18 nM/mg.

O=C(O)[C@@H]1C[C@H](C(=O)O)N1 was tested, and the Release (Rattus norvegicus [6]) was 1.04%, the Influx [7] was 52 nM/mg and the Stimulation [4] was 186%. For the same compound, the Stimulation [1] was 175%, the Stimulation [8] was 151% and the Stimulation [9] was 91%. It also gave a Stimulation [10] of 93%, a Stimulation [11] of 144% and an Influx [12] of 85 nM/mg. The Influx [13] was 75 nM/mg, the Influx [2] was 25 nM/mg and 21 nM/mg and the Stimulation [14] was 268%. For the same compound, the Influx [3] was 68 nM/mg, the Stimulation [15] was 193% and the Influx [16] was 4.9 nM/mg. For the same compound, the Influx [17] was 15 nM/mg, the Influx [18] was 136 nM/mg and the Stimulation [19] was 100%. For the same compound, the Release (Rattus norvegicus [20]) was -0.08%, the Influx [5] was 92 nM/mg and the Influx [21] was 23 nM/mg.

For CC(C)(C)OC(=O)[C@@H]1C[C@@H](C(=O)O)N1, the Stimulation [4] was 97%, the Influx [2] was 16 nM/mg and the Influx [5] was 51 nM/mg.

Compound COC(=O)[C@H]1C[C@@H](C(=O)OC(C)(C)C)N1 has a Stimulation [4] of 111%, a Stimulation [1] of 107% and an Influx [2] of 14 nM/mg. The Influx [3] was 43 nM/mg and the Influx [5] was 54 nM/mg.

Compound O=C(O)[C@@H]1C[C@@H](C(=O)O)N1 has a Stimulation [4] of 106%, an Influx [2] of 14 nM/mg and an Influx [5] of 52 nM/mg.

C=C(C)[C@H]1CN[C@H](C(=O)O)[C@H]1CC(=O)O [KAINIC ACID] was tested, and the Release (Rattus norvegicus [6]) was 2.65% and the Release (Rattus norvegicus [20]) was 2.63%.

CN[C@H](CC(=O)O)C(=O)O [N-METHYL-D-ASPARTIC ACID (NMDA)] gave a Release (Rattus norvegicus [6]) of 0.73% and a Release (Rattus norvegicus [20]) of 0.09%.

Source: ChEMBL document CHEMBL1124784, “Synthesis and bioactivity of a new class of rigid glutamate analogues. Modulators of the N-methyl-D-aspartate receptor” (1990)
